From PubChem
The list is not random: actives were taken first. Their share in the collection is about 3.7%.
NPY-Y1 antag = antagonists of human neuropeptide Y receptor Y1; P25929; HEK293-CNG Y1 cells, membrane potential fluorescence; NPY at EC95, then isoproterenol; inhibition, % at 3.6 µM; hit rate 1% among 200,000; AID 1040;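 active means inhibition above the campaign mean inhibition of all tested compounds plus 3 SD, cut at about 20% in these data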
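Benchmarks – high control isoproterenol alone, low control NPY with isoproterenol · Material – HEK293 Y1/CNG channel cell line · Times – dye 3 h, compound 60 min room temperature, stimulation 45 min · Probe or stimulus – NPY (25 nM), isoproterenol (1 µM), Ro 20-1724 (25 µM) · Evaluation – % inhibition of NPY effect · Signal – fluorescence, membrane potential probe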
Furin inh = inhibitors of human furin | P09958 | purified furin, fluorogenic substrate cleavage | inhibition, % at 20 µM or 30 µM | hit rate 0.061% among 220,000 | AID 463115; in the data active means inhibition above about 25%
Target sequence (P09958 108-714 limits assumed): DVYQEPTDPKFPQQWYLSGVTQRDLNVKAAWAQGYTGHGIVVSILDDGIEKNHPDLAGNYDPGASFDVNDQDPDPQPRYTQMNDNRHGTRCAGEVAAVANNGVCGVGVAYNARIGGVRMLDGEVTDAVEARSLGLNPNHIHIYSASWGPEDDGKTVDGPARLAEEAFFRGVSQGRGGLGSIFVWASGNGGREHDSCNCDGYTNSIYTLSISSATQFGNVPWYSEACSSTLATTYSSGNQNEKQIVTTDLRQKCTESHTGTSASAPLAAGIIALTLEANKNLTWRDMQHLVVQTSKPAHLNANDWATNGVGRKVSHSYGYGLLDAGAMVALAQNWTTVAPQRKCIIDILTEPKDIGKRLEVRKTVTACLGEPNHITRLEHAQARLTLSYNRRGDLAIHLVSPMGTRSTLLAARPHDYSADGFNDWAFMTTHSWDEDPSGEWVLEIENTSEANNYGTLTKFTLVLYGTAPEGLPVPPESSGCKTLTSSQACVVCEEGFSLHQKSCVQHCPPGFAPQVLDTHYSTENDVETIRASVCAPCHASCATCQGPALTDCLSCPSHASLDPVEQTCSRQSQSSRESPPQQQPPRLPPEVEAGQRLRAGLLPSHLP
NPY1 pot ag = potentiates or activates human NPY-Y1 receptor; activation, % at 3.6 µM; hit rate 0.37% among 220,000; P25929; NPY-Y1 expressing cells, potentiator/agonist activation; AID 1304; in the data active means activation above about 33%, passing the limit was not always enough;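 further: cells stimulated with NPY at EC10 then isoproterenol at EC100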
Cl transport mod = modulators of human KCC2 chloride dependent transport. Q9H2X9. KCC2 cells, thallium flux FluoZin-2 fluorescence. B-score of Tl+ flux slope (higher = more flux/activation; lower = inhibition) at 10 µM. hit rate 2.2% among 190,000. AID 1456;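 active means thallium flux slope and its plate-corrected score both differing from the plate sample mean at a set confidence after two filtering rounds, in either direction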;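 further: slope of fluorescence scaled to starting intensity during 10 to 20 s after thallium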
NPY-Y2 antag = antagonists of human neuropeptide Y receptor Y2; P49146; NPY-Y2 expressing cells, antagonist mode; inhibition, % at 2.7 µM; hit rate 0.99% among 140,000; AID 793; in the data active means inhibition above about 17%
NPY2 pot ag = potentiators or agonists of human neuropeptide Y receptor Y2 | hit rate 0.45% among 220,000 | cells expressing NPY-Y2, potentiator/agonist read-out | activation, % at 3.6 µM | P49146 | AID 1359; in the data active means activation above about 27%;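 further: cells stimulated with NPY near EC25 plus isoproterenol at EC100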
KCC2 secondary = confirmation of human KCC2 transport modulators; shares compounds with Cl transport mod; HEK293-KCC2, thallium flux, FluoZin2 fluorescence; stronger effect = higher value; normalised thallium flux (F/F0 slope) at 10 µM; hit rate 15% among 3,700; AID 1713;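 active means thallium flux slope above the same plate's solvent-only control mean plus 3 SD; inconclusive means the two replicate wells disagree; inactive means no significant difference from solvent-only control wells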
KCC2 bumet counter = thallium flux despite bumetanide block in KCC2 cells, secondary assay 3; shares compounds with Cl transport mod; HEK293-KCC2 + bumetanide/ouabain, thallium flux FluoZin2; stronger effect = higher value; normalized thallium flux at 10 µM; hit rate 49% among 3,700; AID 1714;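 active means thallium entry rate above the same plate's blocked-transporter control wells by more than 3 SD; inconclusive means the two repeat wells disagree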;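 further: raw slope of fluorescence over initial fluorescence between 10 and 20 s after thallium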
KCC2 sec2 = KCC2 (human) modulation, second secondary assay; HEK293-KCC2, thallium flux FluoZin2 fluorescence; actives lie on both sides; F/F0 rise rate, 10–20 s post-thallium; normalized thallium flux at 10 µM; shares compounds with Cl transport mod; AID 1715; hit rate 23% among 3,700;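 active means thallium flux slope more than 3 SD above or below the plate's solvent-only control mean, mostly below; inconclusive means the two repeat wells disagreed; inactive means no significant shift from solvent-only controls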
HEK counter1 = counter-screen for KCC2 modulators: effect in parental HEK293 cells; shares compounds with Cl transport mod; AID 1716; hit rate 46% among 3,700; thallium flux FluoZin2, ouabain; baseline-ratio fluorescence slope, 10–20 s after thallium; thallium flux rate (normalised fluorescence) at 10 µM;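 active means thallium flux rate significantly above the same plate's solvent-only control wells, beyond their mean plus 3 SD; inconclusive means the two replicate wells gave conflicting results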
KCC2 retest ouab = modulates human KCC2 on retest with ouabain. shares compounds with Cl transport mod. HEK293-KCC2, thallium flux FluoZin2 fluorescence; bidirectional: low = inhibitor, high = activator. raw Tl+ flux slope (below DMSO = inhibition, above = activation) at 10 µM. hit rate 48% among 3,700. AID 1717;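 active means thallium flux slope beyond 3 SD from same-plate DMSO control mean in most replicates, usually higher, sometimes lower; inconclusive means repeat tests gave conflicting results; inactive means no significant difference from controls in most replicates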;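 further: slope of initial-normalized fluorescence between seconds 10 and 20 after thallium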
HEK counter2 = parental HEK flux effect, counter-screen 2; shares compounds with Cl transport mod; HEK293 parental, thallium flux FluoZin-2 fluorescence slope; thallium flux slope at 10 µM; hit rate 33% among 3,700; AID 1718;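 active means thallium flux slope above the same plate's solvent-control mean plus 3 SD in both duplicate wells; inconclusive means duplicate wells that disagreed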;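 further: run without ouabain in cells lacking the KCC2 cotransporter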
Of the large screens only hits and unclear results are named; the others gave an inactive call (follow-up assays come after a bar, where shown).

CCCC(NCC(O)COc1ccc(-c2ccccc2)cc1)c1ccccc1 (stereo unspecified)	none (no result: NPY-Y2 antag)
O=C(Nc1nc2ccccc2s1)C1CCCN1S(=O)(=O)c1ccc(Cl)cc1 (stereo unspecified)	none (no result: Cl transport mod) | KCC2 secondary inactive | KCC2 bumet counter inactive | KCC2 sec2 inactive | HEK counter1 inactive | KCC2 retest ouab inactive | HEK counter2 inactive
CCOC(=O)N1CCN(C(=O)CCCn2c(=S)[nH]c3ccc(Br)cc3c2=O)CC1	Cl transport mod 8.69 | KCC2 secondary inactive | KCC2 bumet counter 0.00892 | KCC2 sec2 inactive | HEK counter1 0.00974 | KCC2 retest ouab inactive | HEK counter2 inactive
CCC(=O)N1CCN(c2ccccc2NC(=O)c2cccc(C)c2)CC1	none
CCOc1ccc(Nc2n[nH]c(=S)s2)cc1	Cl transport mod -5.3 | KCC2 secondary inconclusive | KCC2 bumet counter inactive | KCC2 sec2 0.02 | HEK counter1 inactive | KCC2 retest ouab inconclusive | HEK counter2 inactive
Clc1ccc2nc(C3CCN(Cc4nnnn4C4CCCCC4)CC3)[nH]c2c1	Cl transport mod -4.4 | KCC2 secondary inactive | KCC2 bumet counter inactive | KCC2 sec2 inactive | HEK counter1 inactive | KCC2 retest ouab inconclusive | HEK counter2 inactive
CC(=O)c1cccc(NC(=S)NC(=O)CC(C)(C)C)c1	none (no result: Cl transport mod)
COc1ccccc1N1C(=S)N=C(Nc2c(C)cccc2C)C12CCCC2	Cl transport mod 6.18 (no result: NPY-Y1 antag, NPY-Y2 antag) | KCC2 secondary inactive | KCC2 bumet counter 0.0485 | KCC2 sec2 inactive | HEK counter1 0.0152 | KCC2 retest ouab inactive | HEK counter2 0.0123
CCOc1ccc(OCCCCOc2ccccc2C(C)=O)cc1	none
CN1C(=O)/C(=C/c2ccccc2OCc2ccccc2)NC1=S	Cl transport mod 9.7 | KCC2 secondary inactive | KCC2 bumet counter 0.013 | KCC2 sec2 inactive | HEK counter1 0.0098 | KCC2 retest ouab inconclusive | HEK counter2 inactive
Cc1ccc(Cn2nnc3c(=O)[nH]c(C4CCN(S(=O)(=O)c5ccc(F)cc5)CC4)nc32)cc1	Cl transport mod -3.03 | KCC2 secondary inactive | KCC2 bumet counter inactive | KCC2 sec2 0.0249 | HEK counter1 inactive | KCC2 retest ouab inactive | HEK counter2 inactive
CCc1ccc(OCCOCC(O)CNC(C)(C)C)cc1 (stereo unspecified)	none
C/C(=N\O)C(=O)NCCN(C)C	none
COc1ccc(CNC(=O)CN(Cc2ccc(F)cc2)C(=O)c2csnn2)cc1	none (no result: NPY-Y2 antag)
O=C(NC(=S)Nc1ccc(N2CCOCC2)cc1)c1cncc(Br)c1	Cl transport mod 5.5 | KCC2 secondary inactive | KCC2 bumet counter 0.019 | KCC2 sec2 inactive | HEK counter1 inconclusive | KCC2 retest ouab 0.026 | HEK counter2 inactive
COC(=O)c1c(C)[nH]c(C(=O)CSc2ncnc3sc(-c4ccccc4)cc23)c1C	none
C/C(=N\NC(=S)Nc1cccc(C)c1)c1ccco1	Cl transport mod 78 (no result: NPY-Y2 antag) | KCC2 secondary 0.028 | KCC2 bumet counter 0.085 | KCC2 sec2 inconclusive | HEK counter1 0.063 | KCC2 retest ouab 0.058 | HEK counter2 0.062
